“Also recorded” adds a separate entry of the source. Where two headings read alike, the source gives them in different places.
Key:
MCTs = assay: [14C]-lactate uptake in HepG2 cells; format: cell-based, human; conditions: 10 µM, 30 min preincubation, washed, NMDG pH 6
How it was run: (§1)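 HepG2 cells, 48 h after seeding, were preincubated 30 min with 10 µM test compound and washed; substrate uptake followed without inhibitor. [14C]-nicotinate and [3H]-arginine were run in NaCl buffer pH 7.5, and [3H]-glutamine and [3H]-tryptophan in NMDG buffer pH 7.5, each for 15 min. [14C]-lactate was run in NMDG buffer pH 6 for 3 min. Uptake was normalised to protein and compared with untreated control.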

human NaCT = conditions: cited from earlier work
mouse NaCT/Slc13a5 = target: T1, mouse NaCT/Slc13a5 (Mus musculus, UniProt Q67BT3); assay: [14C]-citrate uptake in HEK293FT cells with ectopic expression of mouse Slc13a5; format: cell-based
T1 sequence (Q67BT3 1-572): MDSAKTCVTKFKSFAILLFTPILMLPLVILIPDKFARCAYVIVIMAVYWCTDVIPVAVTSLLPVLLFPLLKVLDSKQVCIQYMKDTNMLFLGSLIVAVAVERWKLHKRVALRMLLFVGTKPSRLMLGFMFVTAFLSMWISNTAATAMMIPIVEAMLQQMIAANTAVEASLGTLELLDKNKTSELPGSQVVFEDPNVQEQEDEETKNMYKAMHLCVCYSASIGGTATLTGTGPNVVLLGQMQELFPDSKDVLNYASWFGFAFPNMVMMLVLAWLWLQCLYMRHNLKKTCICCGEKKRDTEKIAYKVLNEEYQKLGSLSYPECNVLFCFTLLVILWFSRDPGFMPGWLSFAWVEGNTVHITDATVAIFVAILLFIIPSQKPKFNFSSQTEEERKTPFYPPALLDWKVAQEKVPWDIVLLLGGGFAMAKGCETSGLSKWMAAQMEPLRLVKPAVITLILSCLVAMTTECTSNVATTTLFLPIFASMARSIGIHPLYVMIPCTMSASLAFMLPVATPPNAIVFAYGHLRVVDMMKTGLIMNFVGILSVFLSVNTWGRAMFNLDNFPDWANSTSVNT
How it was run: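 Mouse Slc13a5 was transiently expressed in HEK293FT cells (CMV plasmid, Lipofectamine-3000) and assayed 48 h after transfection in NaCl buffer pH 7.5 without LiCl. Cells got a 30 min preincubation with 10 µM test compound or 100 µM reference NaCT inhibitor, two washes and 0 or 60 min recovery. Then 2 µM [14C]-citrate uptake ran 30 min, or with inhibitor co-present only during uptake. Na+-dependent uptake was normalised to protein.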

HepG2 cells = assay: Colony formation assay; format: cell-based, human; conditions: 5 and 10 µM, 10 days, culture medium with 0.5 mM citrate
How it was run: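 HepG2 cells were seeded at 5000 per well in six-well plates and grown for 10 days in normal medium supplemented with 0.5 mM citrate. The medium held 0.1% DMSO alone, or the test compound at 5 or 10 µM plus 0.1% DMSO, and was renewed every other day. Cells were washed in PBS, methanol-fixed and Giemsa-stained. Colonies were photographed, then the stain was extracted and quantified against the no-inhibitor control.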

SLC6A14 = target: T2, SLC6A14 (Homo sapiens, UniProt Q9UN76); assay: [3H]-arginine uptake in HepG2 cells; format: cell-based; conditions: 10 µM, 30 min preincubation, washed, NaCl buffer pH 7.5
T2 sequence (Q9UN76 1-642): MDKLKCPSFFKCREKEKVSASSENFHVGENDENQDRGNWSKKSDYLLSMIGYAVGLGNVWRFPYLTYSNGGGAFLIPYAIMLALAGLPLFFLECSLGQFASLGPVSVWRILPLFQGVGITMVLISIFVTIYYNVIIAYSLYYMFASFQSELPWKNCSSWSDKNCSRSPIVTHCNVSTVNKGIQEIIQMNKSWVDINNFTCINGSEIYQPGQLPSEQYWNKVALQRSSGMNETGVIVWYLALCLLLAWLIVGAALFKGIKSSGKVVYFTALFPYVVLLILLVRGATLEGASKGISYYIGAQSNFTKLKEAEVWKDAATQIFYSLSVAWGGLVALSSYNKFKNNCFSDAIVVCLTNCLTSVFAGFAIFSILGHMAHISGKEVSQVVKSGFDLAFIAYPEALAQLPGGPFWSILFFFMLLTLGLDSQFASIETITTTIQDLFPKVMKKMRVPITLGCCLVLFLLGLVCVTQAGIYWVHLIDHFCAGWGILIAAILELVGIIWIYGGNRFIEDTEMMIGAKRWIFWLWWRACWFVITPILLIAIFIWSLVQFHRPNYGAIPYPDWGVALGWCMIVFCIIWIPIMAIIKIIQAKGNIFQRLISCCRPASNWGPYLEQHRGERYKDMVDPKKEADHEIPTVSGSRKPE
How it was run: as §1

NaCT/SLC13A5 [1] = target: T3, NaCT/SLC13A5 (Homo sapiens, UniProt Q86YT5); assay: Na+-coupled [14C]-citrate uptake in HepG2 cells; format: cell-based; conditions: for effect on Na+-dependent citrate uptake, compound present only during uptake: PF06761281 100 µM, BI01383298 10 µM; for maximal inhibition of citrate uptake: inhibitor present only during uptake; for reversibility of inhibition of SLC13A5: preincubation 30 min, then uptake
How it was run: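 HepG2 cells seeded at 4 × 10^5/well and assayed 48 h later. [14C]-citrate uptake measured for 30 min at 37°C in NaCl buffer pH 7.5 (Hepes/Tris), with or without 10 mM LiCl. Inhibitor either co-incubated during uptake, or preincubated 30 min and washed twice before inhibitor-free uptake. Recovery runs: 10 µM for 30 min in buffer or medium, washed, then held 0, 30 or 60 min (buffer) or 0 or 24 h (medium). Na+-free NMDG-Cl uptake subtracted; values protein-normalized (BCA).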

SLC5A8 = target: T4, SLC5A8 (Homo sapiens, UniProt Q8N695); assay: [14C]-nicotinate uptake in HepG2 cells; format: cell-based; conditions: 10 µM, 30 min preincubation, washed, NaCl buffer pH 7.5
T4 sequence (Q8N695 1-610): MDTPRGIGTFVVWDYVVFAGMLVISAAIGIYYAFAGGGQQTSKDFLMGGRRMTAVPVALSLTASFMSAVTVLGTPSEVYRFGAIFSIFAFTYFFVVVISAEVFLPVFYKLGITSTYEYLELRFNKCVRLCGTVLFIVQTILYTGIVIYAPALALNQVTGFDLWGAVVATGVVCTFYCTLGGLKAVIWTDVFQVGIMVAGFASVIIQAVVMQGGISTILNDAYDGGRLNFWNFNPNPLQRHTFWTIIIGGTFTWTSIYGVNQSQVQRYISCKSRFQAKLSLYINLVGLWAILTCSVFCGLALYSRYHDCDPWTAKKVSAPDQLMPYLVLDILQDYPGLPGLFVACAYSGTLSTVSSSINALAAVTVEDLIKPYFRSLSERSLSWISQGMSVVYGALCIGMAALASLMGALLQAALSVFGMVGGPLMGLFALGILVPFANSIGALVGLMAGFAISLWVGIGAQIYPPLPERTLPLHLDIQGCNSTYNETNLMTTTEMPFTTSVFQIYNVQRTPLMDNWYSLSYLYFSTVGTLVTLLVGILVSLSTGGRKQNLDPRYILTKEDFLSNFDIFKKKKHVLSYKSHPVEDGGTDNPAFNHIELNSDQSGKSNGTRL
How it was run: as §1

NaCT/SLC13A5 [2] = target: T3, NaCT/SLC13A5; assay: [14C]-citrate uptake in HEK293FT cells with ectopic expression of human SLC13A5; format: cell-based
How it was run: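 Human SLC13A5 (CMV plasmid) was transiently expressed in HEK293FT cells by Lipofectamine-3000, assay 48 h post-transfection. Cells were preincubated 30 min in NaCl buffer (Hepes/Tris, pH 7.5) with the test compound (10 µM or a concentration series), washed twice, then given [14C]-citrate (2 µM) for 30 min at 37 °C without inhibitor. NMDG (Na+-free) uptake was subtracted and values normalised to protein. IC50 came from the dose-response.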

mouse NaCT = conditions: cited from earlier work
SLC7A5 = SLC7A5 (Homo sapiens, UniProt Q01650); assay: [3H]-glutamine and [3H]-tryptophan uptake in HepG2 cells; format: cell-based; conditions: 10 µM, 30 min preincubation, washed, NMDG buffer pH 7.5
How it was run: as §1

NaCT = conditions: cited from earlier work
[3] = HepG2, 10 µM, 30 min preincubation, washed, NaCl buffer pH 7.5

SLC7A5, sequence (Q01650 whole entry): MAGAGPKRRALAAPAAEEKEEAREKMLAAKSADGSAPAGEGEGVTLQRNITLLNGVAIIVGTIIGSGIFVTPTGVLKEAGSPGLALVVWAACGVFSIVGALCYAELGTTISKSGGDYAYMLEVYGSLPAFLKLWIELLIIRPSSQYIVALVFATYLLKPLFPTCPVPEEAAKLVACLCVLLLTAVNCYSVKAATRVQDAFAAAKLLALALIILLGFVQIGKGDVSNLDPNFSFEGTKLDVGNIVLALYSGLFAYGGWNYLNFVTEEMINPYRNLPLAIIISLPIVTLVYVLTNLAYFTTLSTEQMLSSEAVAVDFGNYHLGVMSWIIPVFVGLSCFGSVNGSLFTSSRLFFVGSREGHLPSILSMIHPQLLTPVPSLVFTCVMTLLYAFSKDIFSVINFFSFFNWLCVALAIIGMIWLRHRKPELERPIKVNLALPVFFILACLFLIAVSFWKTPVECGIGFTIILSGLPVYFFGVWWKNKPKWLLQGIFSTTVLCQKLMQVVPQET
T3 sequence (Q86YT5 whole entry): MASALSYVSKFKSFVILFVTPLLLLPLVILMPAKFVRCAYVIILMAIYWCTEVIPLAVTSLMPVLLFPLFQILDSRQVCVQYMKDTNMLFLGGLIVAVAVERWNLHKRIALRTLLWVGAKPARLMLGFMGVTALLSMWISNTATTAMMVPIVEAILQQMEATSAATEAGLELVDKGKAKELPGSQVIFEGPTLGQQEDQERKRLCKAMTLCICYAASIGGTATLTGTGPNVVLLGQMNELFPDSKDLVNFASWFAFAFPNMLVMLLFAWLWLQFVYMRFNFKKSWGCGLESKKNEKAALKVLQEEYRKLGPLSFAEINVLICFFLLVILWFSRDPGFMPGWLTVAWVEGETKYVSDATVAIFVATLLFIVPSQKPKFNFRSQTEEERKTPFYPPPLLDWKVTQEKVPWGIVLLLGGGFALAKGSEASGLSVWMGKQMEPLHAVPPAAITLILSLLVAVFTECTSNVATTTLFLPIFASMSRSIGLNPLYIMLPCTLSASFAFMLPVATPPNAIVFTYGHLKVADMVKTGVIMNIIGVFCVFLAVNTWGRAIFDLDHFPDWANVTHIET

O=C(NCc1ccc(F)cc1)C1CCN(S(=O)(=O)c2cc(Cl)cc(Cl)c2)CC1 [BI01383298, 1-(3,5-Dichlorophenylsulfonyl)-N-(4-fluorobenzyl)piperidine-4-carboxamide]
Lactate (3 µM) uptake (MCTs): 137 ± 7 pmol/mg of protein/3 min
Lactate (3 µM) uptake, % Control (MCTs): 97 ± 5 % Control
IC50 (human NaCT; read-out: IC50 for human NaCT, ref Structural Genomics Consortium): 25 to 60 nM
effect on mouse NaCT/Slc13a5 (mouse NaCT/Slc13a5; 10 µM, 30 min preincubation, uptake without inhibitor): not affected; also recorded: not inhibited; also recorded: little or no inhibition
effect on HepG2 cell proliferation (HepG2 cells): decreased cell proliferation; also recorded: robust inhibition of cell proliferation; also recorded: does block the proliferation
Arginine (5 µM) uptake (SLC6A14): 935 ± 51 pmol/mg of protein/15 min
Arginine (5 µM) uptake, % Control (SLC6A14): 101 ± 5 % Control
preincubation time at which maximal inhibition is evident (NaCT/SLC13A5 [1]; HepG2, 10 µM inhibitor, washed, uptake without inhibitor): 30 min
Citrate (7 µM) uptake (NaCT/SLC13A5 [1]; [3]): 88.2 ± 5.6 pmol/mg of protein/30 min
Citrate (7 µM) uptake, % Control (NaCT/SLC13A5 [1]; [3]): 18 ± 1 % Control
IC50 lower in presence of Li+ than in its absence (NaCT/SLC13A5 [1]; HepG2, 30 min preincubation, inhibitor also present during uptake): 2 fold
inhibitory potency relative to PF06761281 (NaCT/SLC13A5 [1]; HepG2, BI01383298 10 µM vs PF06761281 100 µM): at least 10 times
effect on Na+-dependent citrate uptake, compound present only during uptake (NaCT/SLC13A5 [1]; HepG2): inhibited
maximal inhibition of citrate uptake (NaCT/SLC13A5 [1]; HepG2, absence of Li+): ~60%
maximal inhibition of citrate uptake (NaCT/SLC13A5 [1]; HepG2, presence of Li+): ~60%
increase in inhibitory potency with preincubation (NaCT/SLC13A5 [1]; HepG2, preincubated vs not preincubated, both in absence or presence of Li+): ~10 fold
IC50 (NaCT/SLC13A5 [1]; IC50 for human NaCT (summary), human NaCT, HepG2 and HEK293 cells): ~100 nM
type of inhibition of NaCT/SLC13A5 (NaCT/SLC13A5 [1]; kinetic analysis, Eadie–Hofstee plot): non-competitive
reversibility of inhibition of SLC13A5 (NaCT/SLC13A5 [1]; washed): irreversible
Nicotinate (8 µM) uptake (SLC5A8): 123 ± 4 pmol/mg of protein/15 min
Nicotinate (8 µM) uptake, % Control (SLC5A8): 100 ± 3 % Control
IC50 (NaCT/SLC13A5 [2]): 171 ± 51 nM
effect on human NaCT/SLC13A5 transporter activity (NaCT/SLC13A5 [2]; HEK293FT, 10 µM): complete inhibition
effect on mouse NaCT (mouse NaCT; ref Structural Genomics Consortium): no effect
Glutamine (5 µM) uptake (SLC7A5): 306 ± 3 pmol/mg of protein/15 min
Tryptophan (5 µM) uptake (SLC7A5): 76 ± 3 pmol/mg of protein/15 min
Tryptophan (5 µM) uptake, % Control (SLC7A5): 95 ± 3 % Control

COc1ncc(C)cc1CC[C@@](O)(CC(=O)O)C(=O)O [PF06761281, (2R)-2-Hydroxy-2-[2-(2-methoxy-5-methyl-3-pyridinyl)ethyl]succinic acid]
increase in inhibitor potency over PF-06649298 (human NaCT; optimized derivative): ~4 fold
effect on activity of mouse NaCT/Slc13a5 (mouse NaCT/Slc13a5; 100 µM): able to inhibit
inhibitory potency for mouse NaCT/Slc13a5 compared with human NaCT/SLC13A5 (mouse NaCT/Slc13a5; 100 µM): greater than for human NaCT/SLC13A5
effect on Na+-dependent citrate uptake, compound present only during uptake (NaCT/SLC13A5 [1]; HepG2): inhibited
reversibility of inhibition of SLC13A5 (NaCT/SLC13A5 [1]; washed): at least partly reversible

CC(C)(C)c1ccc(CC[C@@](O)(CC(=O)O)C(=O)O)cc1 [PF-06649298]
IC50 (human NaCT; read-out: IC50 for NaCT-mediated citrate uptake, human NaCT): 400 to 10000 nM
species selectivity (mouse and human NaCTs) (mouse NaCT): no species selectivity

O=C(O)CC(O)(CC(=O)O)C(=O)O [citrate]
lower affinity of human NaCT for citrate than mouse NaCT (human NaCT; kinetic experiments under identical conditions): at least 30 fold

CN(C)C(=N)N=C(N)N [metformin]
effect on expression of NaCT in HepG2 cells (NaCT): suppresses the expression of NaCT

Reference: PMC7657661 (Biochemical Journal, 2020)
